Data as given in ChEMBL document CHEMBL1138787, “Synthesis and evaluation of nitrofuranylamides as novel antituberculosis agents” (J Med Chem, 2004).

Experiments:
[1] = molecular target: UDP-galactopyranose mutase (Mycobacterium tuberculosis, UniProt P9WIQ1); experiment: Inhibition of Mycobacterium tuberculosis UDP-galactose mutase expressed in Escherichia coli UDP-6 [3H]- Galf; parameters: species or system H37Rv
How it was run: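 Reverse-direction radiometric Glf assay on crude soluble enzyme extract, preactivated 30 min at 37 °C in 25 mM MOPS with NADH and FAD. Each 25 µL well held MOPS pH 7.2, MgCl2, NADH, FAD, 2.3 µg protein, 20 pmol UDP-6-[3H]Galf and 1 µL DMSO. Inhibitors at 100-6.3 µM; reaction 5-20 min. Conversion read by HPLC or periodate filter-plate counting; IC50 calculated.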

[2] = system: Vero; experiment: Selectivity is the ratio of cytotoxicity compared to TBMIC; type: functional
How it was run: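 Ratio of VERO cell toxicity IC50 to M. tuberculosis H37Ra MIC. VERO monolayers were exposed to 3-fold compound dilutions for 72 h, and viability was read by tetrazolium reduction at 490 nm, with untreated and SDS-lysed cells as 0% and 100%. MIC was by microbroth dilution in 7H9 (OD650 0.01 inoculum), 37 °C for 8 days, with visual 90% growth inhibition.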

[3] = system: Mycobacterium tuberculosis; experiment: Activity against Mycobacterium tuberculosis H37Ra; type: functional
How it was run: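 Microbroth dilution in microtiter plates. H37Ra grown in Middlebrook 7H9 to OD650 0.4-0.6, then diluted to OD650 0.01. 100 µL of cells added to serial compound dilutions and incubated 37 °C for 8 days, growth read visually. MIC90 taken as wells with >90% growth inhibition; isoniazid positive control on every plate.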

[4] = The protein binding is expressed as percent bound as determined by VolSurf; type: ADME; conditions: read-out: Protein binding (converted)
[5] = system: Mycobacterium tuberculosis; experiment: Viable Mycobacterium tuberculosis in spleen of infected Mice after an 8-day drug treatment; Dose is 150 mg/kg; type: functional
How it was run: (§1)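 C57BL/6 interferon-γ gene-depleted (GKO) mice infected by low-dose aerosol. Eight daily treatments started 18 days postinfection. At day 28, lung and spleen homogenates serially diluted onto Middlebrook 7H11 agar and incubated 4 weeks at 37 °C. CFU log-transformed and reported ±SEM; one-way Dunnett multiple-comparison ANOVA, significance at 95% confidence.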

[6] = system: Mycobacterium tuberculosis; experiment: Viable Mycobacterium tuberculosis in lungs of infected Mice after an 8-day drug treatment; Dose is 150 mg/kg; type: functional, Lung; how it was run: as §1
[7] = system: Mycobacterium tuberculosis; experiment: Viable Mycobacterium tuberculosis in spleen of infected Mice after an 8-day drug treatment; Dose is 300 mg/kg; type: functional; how it was run: as §1
[8] = system: Mycobacterium tuberculosis; experiment: Viable Mycobacterium tuberculosis in lungs of infected Mice after an 8-day drug treatment; Dose is 300 mg/kg; type: functional, Lung; how it was run: as §1
[9] = system: Mycobacterium tuberculosis; experiment: Viable Mycobacterium tuberculosis in lungs of infected Mice after an 8-day drug treatment; Dose is 25 mg/kg; type: functional, Lung; how it was run: as §1
[10] = system: Mycobacterium tuberculosis; experiment: Viable Mycobacterium tuberculosis in spleen of infected Mice after an 8-day drug treatment; Dose is 25 mg/kg; type: functional; how it was run: as §1

Chain of UDP-galactopyranose mutase (P9WIQ1 whole entry): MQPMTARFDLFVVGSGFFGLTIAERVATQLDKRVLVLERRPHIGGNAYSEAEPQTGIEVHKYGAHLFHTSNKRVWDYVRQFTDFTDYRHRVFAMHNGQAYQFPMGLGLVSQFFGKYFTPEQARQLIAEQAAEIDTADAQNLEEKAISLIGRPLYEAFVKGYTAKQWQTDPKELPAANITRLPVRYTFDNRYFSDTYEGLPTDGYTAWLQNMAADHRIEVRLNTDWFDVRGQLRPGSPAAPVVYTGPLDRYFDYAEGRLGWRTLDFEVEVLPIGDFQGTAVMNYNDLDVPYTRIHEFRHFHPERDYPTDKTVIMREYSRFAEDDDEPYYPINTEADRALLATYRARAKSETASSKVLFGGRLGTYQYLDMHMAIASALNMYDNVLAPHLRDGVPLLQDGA

In the case of O=C(Nc1ccncc1)c1ccc([N+](=O)[O-])o1, the IC50 [1] is reported as 184 µM, the Selectivity index [2] is reported as 2.2 and the TBMIC [3] is reported as 3.12 µg/mL. It also gave a fraction unbound [4] of 0.446.
With O=C(Nc1cccnc1)c1ccc([N+](=O)[O-])o1 the IC50 [1] was 206 µM, the Selectivity index [2] was 2.1 and the TBMIC [3] was 6.25 µg/mL. For the same molecule, the fraction unbound [4] was 0.447.
Molecule O=C(NCc1ccco1)c1ccc([N+](=O)[O-])o1 has an IC50 [1] of 246 µM, a Selectivity index [2] of 0.7 and a TBMIC [3] of 6.25 µg/mL. For the same molecule, the fraction unbound [4] was 0.38.
Work on O=C(Nc1ccccn1)c1ccc([N+](=O)[O-])o1 yielded an IC50 [1] of 227 µM, a Selectivity index [2] of 3.5 and a TBMIC [3] of 3.12 µg/mL. The fraction unbound [4] was 0.438.
In the case of C[C@@H](NC(=O)c1ccc([N+](=O)[O-])o1)c1ccccc1, the IC50 [1] is reported as 150 µM, the Selectivity index [2] is reported as 7.6 and the TBMIC [3] is reported as 3.1 µg/mL. For the same molecule, the fraction unbound [4] was 0.289.
O=C(Nc1cnccn1)c1ccc([N+](=O)[O-])o1 showed an IC50 [1] of 692 µM, a TBMIC [3] of 6.25 µg/mL and a fraction unbound [4] of 0.528.
Work on O=C(NCc1ccccn1)c1ccc([N+](=O)[O-])o1 yielded an IC50 [1] of 481 µM, a TBMIC [3] of 0.8 µg/mL and a fraction unbound [4] of 0.427.
O=C(NC1CCCc2ccccc21)c1ccc([N+](=O)[O-])o1 (configuration not stated) gave an IC50 [1] of 112 µM.
Work on O=C(NC1CCCCC1)c1ccc([N+](=O)[O-])o1 yielded an IC50 [1] of 281 µM, a Selectivity index [2] of 2.9 and a TBMIC [3] of 3.1 µg/mL. It also gave a fraction unbound [4] of 0.352.
With COc1ccc(NC(=O)c2ccc([N+](=O)[O-])o2)cc1 the IC50 [1] was 160 µM, the Selectivity index [2] was 53.6 and the TBMIC [3] was 0.4 µg/mL. It also gave a fraction unbound [4] of 0.369.
COc1ccc(CCNC(=O)c2ccc([N+](=O)[O-])o2)cc1 gave an IC50 [1] of 58.6 µM, a Selectivity index [2] of 25.6 and a TBMIC [3] of 0.8 µg/mL. It also gave a fraction unbound [4] of 0.288.
O=C(c1ccc([N+](=O)[O-])o1)N1CCc2ccccc21 gave a Selectivity index [2] of 9.9, a TBMIC [3] of 0.8 µg/mL and a fraction unbound [4] of 0.25.
For O=C(Nc1cccc(Br)c1)c1ccc([N+](=O)[O-])o1, the IC50 [1] was 35.4 µM, the Selectivity index [2] was 9.6 and the TBMIC [3] was 0.6 µg/mL. The fraction unbound [4] was 0.311.
Work on COc1cccc(NC(=O)c2ccc(S(=O)(=O)c3ccccc3)o2)c1 yielded an IC50 [1] of 64.4 µM, a Selectivity index [2] of 4.1 and a TBMIC [3] of 6.25 µg/mL. The fraction unbound [4] was 0.485.
Work on COc1cccc(CNC(=O)c2ccc([N+](=O)[O-])o2)c1OC yielded an IC50 [1] of 464 µM, a TBMIC [3] of 1.2 µg/mL and a fraction unbound [4] of 0.356.
Work on COc1ccc(CCNC(=O)c2ccc([N+](=O)[O-])o2)cc1OC yielded an IC50 [1] of 165 µM, a Selectivity index [2] of 68.6 and a TBMIC [3] of 0.4 µg/mL. For the same molecule, the fraction unbound [4] was 0.303.
In the case of O=C(Nc1cccc(OCc2ccccc2)c1)c1ccc([N+](=O)[O-])o1, the IC50 [1] is reported as 82.8 µM, the TBMIC [3] is reported as 12.5 µg/mL and the fraction unbound [4] is reported as 0.13.
Work on O=C(Nc1cc[nH]n1)c1ccc([N+](=O)[O-])o1 yielded an IC50 [1] of 729 µM, a Selectivity index [2] of 1.2 and a TBMIC [3] of 6.25 µg/mL. The fraction unbound [4] was 0.513.
With O=C(Nc1cccc(O)c1)c1ccc([N+](=O)[O-])o1 the IC50 [1] was 314 µM, the Selectivity index [2] was 7.8 and the TBMIC [3] was 1.6 µg/mL. It also gave a fraction unbound [4] of 0.391.
COc1cccc2sc(NC(=O)c3ccc([N+](=O)[O-])o3)nc12 gave an IC50 [1] of 210 µM, a TBMIC [3] of 1.6 µg/mL and a fraction unbound [4] of 0.257.
For COc1ccc(CNC(=O)c2ccc([N+](=O)[O-])o2)cc1, the IC50 [1] was 416 µM, the Selectivity index [2] was 163.6 and the TBMIC [3] was 0.1 µg/mL. For the same molecule, the fraction unbound [4] was 0.347.
With O=C(NCc1ccccc1Cl)c1ccc([N+](=O)[O-])o1 the IC50 [1] was 53.4 µM, the Selectivity index [2] was 7.3 and the TBMIC [3] was 1.6 µg/mL. It also gave a fraction unbound [4] of 0.313.
O=C(NC1CCc2ccccc21)c1ccc([N+](=O)[O-])o1 (configuration not stated) gave an IC50 [1] of 264 µM, a Selectivity index [2] of 3.3 and a TBMIC [3] of 3.1 µg/mL. The fraction unbound [4] was 0.23.
Work on O=C(Nc1ccccc1)c1ccc([N+](=O)[O-])o1 yielded an IC50 [1] of 94.7 µM, a Selectivity index [2] of 2.7 and a TBMIC [3] of 0.8 µg/mL. The fraction unbound [4] was 0.325.
Work on COc1cc(CNC(=O)c2ccc([N+](=O)[O-])o2)cc(OC)c1OC yielded an IC50 [1] of 184 µM, a Selectivity index [2] of 29.5 and a TBMIC [3] of 0.8 µg/mL. The fraction unbound [4] was 0.344.
With COc1cccc(NC(=O)c2ccc([S+]([O-])c3ccccc3)o2)c1 (configuration not stated) the Selectivity index [2] was 10.4, the TBMIC [3] was 6.25 µg/mL and the fraction unbound [4] was 0.39.
Molecule N#Cc1ccc(NC(=O)c2ccc([N+](=O)[O-])o2)cc1 has an IC50 [1] of 393 µM, a Selectivity index [2] of 4.4 and a TBMIC [3] of 0.8 µg/mL. It also gave a fraction unbound [4] of 0.249.
COc1ccc(CNC(=O)c2ccc([N+](=O)[O-])o2)c(OC)c1 showed an IC50 [1] of 111 µM, a Selectivity index [2] of 13.5 and a TBMIC [3] of 0.4 µg/mL. It also gave a fraction unbound [4] of 0.409.
Cc1ncc([N+](=O)[O-])n1CCO [METRONIDAZOLE] gave an Activity [5] of 6.9 log CFU and an Activity [6] of 8.5 log CFU.
With O=C(NC12CC3CC(CC(C3)C1)C2)c1ccc([N+](=O)[O-])o1 the IC50 [1] was 169 µM and the TBMIC [3] was 3.1 µg/mL.
In the case of O=C(NCCc1ccccc1)c1ccc([N+](=O)[O-])o1, the IC50 [1] is reported as 315 µM, the Selectivity index [2] is reported as 15.7 and the TBMIC [3] is reported as 1.6 µg/mL. It also gave a fraction unbound [4] of 0.246.
With O=C(Nc1cccc(Cl)c1)c1ccc([N+](=O)[O-])o1 the IC50 [1] was 56.3 µM, the Selectivity index [2] was 8.6 and the TBMIC [3] was 0.8 µg/mL. For the same molecule, the Activity [7] was 7.3 log CFU and the Activity [8] was 8.3 log CFU.
Molecule COc1cccc(NC(=O)c2ccc([N+](=O)[O-])o2)c1 has an Activity [5] of 7.2 log CFU, an IC50 [1] of 160 µM and a Selectivity index [2] of 23.3. The TBMIC [3] was 0.8 µg/mL, the Activity [6] was 8 log CFU and the fraction unbound [4] was 0.364.
With C[C@H](NC(=O)c1ccc([N+](=O)[O-])o1)c1ccccc1 the IC50 [1] was 146 µM, the Selectivity index [2] was 16 and the TBMIC [3] was 1.6 µg/mL. It also gave a fraction unbound [4] of 0.259.
In the case of NNC(=O)c1ccncc1 [ISONIAZID], the Activity [9] is reported as 5.5 log CFU and the Activity [10] is reported as 3.2 log CFU.
In the case of CN(C(=O)c1ccc([N+](=O)[O-])o1)c1ccccc1, the IC50 [1] is reported as 260 µM, the Selectivity index [2] is reported as 7.6 and the TBMIC [3] is reported as 3.12 µg/mL. It also gave a fraction unbound [4] of 0.332.
COc1ccccc1CNC(=O)c1ccc([N+](=O)[O-])o1 gave an IC50 [1] of 358 µM, a TBMIC [3] of 1.6 µg/mL and a fraction unbound [4] of 0.335.
COc1cc(NC(=O)c2ccc([N+](=O)[O-])o2)ncn1 showed a TBMIC [3] of 1.6 µg/mL and a fraction unbound [4] of 0.469.
In the case of COc1ccc(CNC(=O)c2ccc([N+](=O)[O-])o2)cc1OC, the IC50 [1] is reported as 75.1 µM, the Selectivity index [2] is reported as 90.9 and the TBMIC [3] is reported as 0.2 µg/mL. The Activity [7] was 6 log CFU, the fraction unbound [4] was 0.363 and the Activity [8] was 6.5 log CFU.
In the case of COc1ccc(N(C)C(=O)c2ccc([N+](=O)[O-])o2)cc1, the IC50 [1] is reported as 500 µM, the Selectivity index [2] is reported as 4 and the TBMIC [3] is reported as 6.25 µg/mL. It also gave a fraction unbound [4] of 0.395.
Work on O=C(Nc1cccc(F)c1)c1ccc([N+](=O)[O-])o1 yielded an IC50 [1] of 112 µM, a Selectivity index [2] of 11.6 and a TBMIC [3] of 0.8 µg/mL. The Activity [7] was 7 log CFU, the fraction unbound [4] was 0.334 and the Activity [8] was 8.4 log CFU.
